Measured values as given in ChEMBL document CHEMBL4346670, “Discovery of Novel Janus Kinase (JAK) and Histone Deacetylase (HDAC) Dual Inhibitors for the Treatment of Hematological Malignancies” (J Med Chem, 2019).

Legend:
[1] = test system: Jurkat; test: Antiproliferative activity against human Jurkat cells assessed as reduction in cell viability after 48 hrs by MTT assay; assay type: functional, cell-based
[2] = test system: HEL; test: Induction of apoptosis in HEL cells assessed as necrotic apoptotic cells at 1 uM after 24 hrs by Annexin-V/propidium iodide staining-based flow cytometric analysis (reference value: 0.011%); assay type: functional, Homo sapiens
[3] = target: T1, Protein deacetylase HDAC6 (Homo sapiens, UniProt Q9UBN7); test: Inhibition of HDAC6 (unknown origin) using Boc-Lys(acetyl)-AMC as substrate preincubated for 5 mins followed by substrate addition and measured after 30 mins by fluorescence assay
T1 sequence (Q9UBN7 whole entry): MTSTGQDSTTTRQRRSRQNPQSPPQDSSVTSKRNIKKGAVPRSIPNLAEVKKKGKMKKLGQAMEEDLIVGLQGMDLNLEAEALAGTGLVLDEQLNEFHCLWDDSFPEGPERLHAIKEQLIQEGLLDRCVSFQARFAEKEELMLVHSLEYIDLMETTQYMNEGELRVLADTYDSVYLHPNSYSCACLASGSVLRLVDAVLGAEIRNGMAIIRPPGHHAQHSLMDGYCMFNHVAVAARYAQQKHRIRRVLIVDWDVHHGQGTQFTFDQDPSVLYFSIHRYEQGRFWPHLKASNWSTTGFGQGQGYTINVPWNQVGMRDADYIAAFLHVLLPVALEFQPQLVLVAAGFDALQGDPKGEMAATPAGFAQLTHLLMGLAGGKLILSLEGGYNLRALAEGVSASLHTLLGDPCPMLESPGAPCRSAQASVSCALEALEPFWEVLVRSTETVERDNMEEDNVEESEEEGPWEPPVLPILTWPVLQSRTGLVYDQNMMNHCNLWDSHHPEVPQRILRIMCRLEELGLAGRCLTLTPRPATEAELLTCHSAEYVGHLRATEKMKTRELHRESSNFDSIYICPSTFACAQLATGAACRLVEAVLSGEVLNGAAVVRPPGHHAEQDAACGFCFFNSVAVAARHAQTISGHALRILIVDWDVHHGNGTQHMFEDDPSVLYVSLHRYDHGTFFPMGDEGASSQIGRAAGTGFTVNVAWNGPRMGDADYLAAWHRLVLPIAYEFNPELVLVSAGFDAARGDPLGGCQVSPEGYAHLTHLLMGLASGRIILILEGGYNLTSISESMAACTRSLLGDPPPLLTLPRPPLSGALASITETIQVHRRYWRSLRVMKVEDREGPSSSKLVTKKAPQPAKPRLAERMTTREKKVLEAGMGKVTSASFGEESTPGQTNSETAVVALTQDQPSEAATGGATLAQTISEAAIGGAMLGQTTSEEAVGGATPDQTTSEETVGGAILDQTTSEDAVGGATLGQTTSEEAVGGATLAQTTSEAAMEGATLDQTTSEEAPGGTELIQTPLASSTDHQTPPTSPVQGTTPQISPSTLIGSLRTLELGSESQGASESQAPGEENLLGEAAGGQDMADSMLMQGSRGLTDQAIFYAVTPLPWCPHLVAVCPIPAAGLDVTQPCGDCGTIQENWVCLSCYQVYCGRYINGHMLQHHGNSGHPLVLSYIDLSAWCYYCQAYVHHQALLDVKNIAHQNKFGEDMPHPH

[4] = test system: K562; test: Induction of apoptosis in human K562 cells assessed as viable cells at 1 uM after 24 hrs by Annexin-V/propidium iodide staining-based flow cytometric analysis (reference value: 85.7%); assay type: functional; details: Homo sapiens, K562, 24 h; read-out: Activity
[5] = MRT (0 to t) in CD1(ICR) mouse at 1 mg/kg, iv by LC-MS/MS analysis; assay type: ADME, organism-based; details: in vivo
[6] = Half life in rat liver microsomes at 1 uM in presence of NADPH cofactor for phase 1 metabolism and measured upto 60 mins by LC-MS/MS analysis; assay type: ADME, Microsome
How it was run: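 Liver microsomes (rat or human) incubated with compound at 37 °C, with NADPH for phase I or UDPGA for phase II. Reactions stopped in acetonitrile at set time points, vortexed 5 min, stored at -80 °C. Parent remaining in supernatant measured by LC-MS/MS. t1/2 = -0.693/k, with k the slope of ln fraction remaining versus time.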

[7] = target: Mitogen-activated protein kinase 8 (Homo sapiens) (UniProt P45983); test: Inhibition of recombinant human JNK1 at 200 nM using Ulight-CFFKNIVTPRTPPPSQGK-amide as substrate measured after 60 mins by LANCE method relative to control
Mitogen-activated protein kinase 8 (Homo sapiens), sequence (P45983 whole entry): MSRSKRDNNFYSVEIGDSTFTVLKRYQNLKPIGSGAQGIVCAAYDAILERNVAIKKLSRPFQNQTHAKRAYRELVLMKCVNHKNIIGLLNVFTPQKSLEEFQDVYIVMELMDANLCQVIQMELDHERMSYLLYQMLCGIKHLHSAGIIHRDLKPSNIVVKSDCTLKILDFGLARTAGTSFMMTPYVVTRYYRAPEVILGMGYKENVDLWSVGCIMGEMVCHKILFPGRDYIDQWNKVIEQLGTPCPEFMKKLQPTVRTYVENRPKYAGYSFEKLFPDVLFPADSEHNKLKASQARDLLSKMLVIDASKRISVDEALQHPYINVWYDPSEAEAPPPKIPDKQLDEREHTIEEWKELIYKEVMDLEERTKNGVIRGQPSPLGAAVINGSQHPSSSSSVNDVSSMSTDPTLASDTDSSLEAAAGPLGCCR
How it was run: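 Part of an 85-kinase selectivity panel run by a contract lab, with the test compound at 20 nM and at 200 nM. Each human recombinant kinase's phosphorylation of its peptide substrate was measured following the JAK assay method. Activity is given as percent inhibition.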

[8] = MRT (0 to t) in CD1(ICR) mouse at 1 mg/kg, ip by LC-MS/MS analysis; assay type: ADME, organism-based; details: in vivo
[9] = target: Cyclin-dependent kinase 6 (Homo sapiens) (UniProt Q00534); test: Inhibition of recombinant human CDK6 at 20 nM using Ulight-CFFKNIVTPRTPPPSQGK-amide as substrate measured after 60 mins by LANCE assay relative to control
Cyclin-dependent kinase 6 (Homo sapiens), sequence (Q00534 whole entry): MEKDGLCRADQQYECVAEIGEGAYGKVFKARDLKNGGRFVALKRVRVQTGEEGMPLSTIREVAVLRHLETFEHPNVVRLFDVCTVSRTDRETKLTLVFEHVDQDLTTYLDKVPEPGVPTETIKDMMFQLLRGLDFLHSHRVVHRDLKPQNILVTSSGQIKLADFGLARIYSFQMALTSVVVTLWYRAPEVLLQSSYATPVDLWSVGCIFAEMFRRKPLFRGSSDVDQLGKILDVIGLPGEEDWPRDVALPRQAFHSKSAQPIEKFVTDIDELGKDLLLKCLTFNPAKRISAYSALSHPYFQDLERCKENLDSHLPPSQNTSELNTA
How it was run: (§1)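 Single-concentration screen within an 85-kinase panel run by a contract lab, with each compound tested at 20 nM and 200 nM. Human recombinant enzymes were used. Activity was quantified as phosphorylation of a peptide substrate read by LANCE time-resolved detection, and inhibition was expressed relative to control, using the same format as the JAK assay.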

[10] = organism: Homo sapiens; test: Inhibition of recombinant human PKA at 20 nM using Ulight-RRRSLLE peptide as substrate measured after 10 mins by LANCE assay relative to control
[11] = target: Vascular endothelial growth factor receptor 1 (Homo sapiens) (UniProt P17948); test: Inhibition of recombinant human FLT1 at 200 nM using Ulight-TK peptide as substrate measured after 15 mins by LANCE method relative to control; how it was run: as §1
Vascular endothelial growth factor receptor 1 (Homo sapiens), sequence (P17948 whole entry): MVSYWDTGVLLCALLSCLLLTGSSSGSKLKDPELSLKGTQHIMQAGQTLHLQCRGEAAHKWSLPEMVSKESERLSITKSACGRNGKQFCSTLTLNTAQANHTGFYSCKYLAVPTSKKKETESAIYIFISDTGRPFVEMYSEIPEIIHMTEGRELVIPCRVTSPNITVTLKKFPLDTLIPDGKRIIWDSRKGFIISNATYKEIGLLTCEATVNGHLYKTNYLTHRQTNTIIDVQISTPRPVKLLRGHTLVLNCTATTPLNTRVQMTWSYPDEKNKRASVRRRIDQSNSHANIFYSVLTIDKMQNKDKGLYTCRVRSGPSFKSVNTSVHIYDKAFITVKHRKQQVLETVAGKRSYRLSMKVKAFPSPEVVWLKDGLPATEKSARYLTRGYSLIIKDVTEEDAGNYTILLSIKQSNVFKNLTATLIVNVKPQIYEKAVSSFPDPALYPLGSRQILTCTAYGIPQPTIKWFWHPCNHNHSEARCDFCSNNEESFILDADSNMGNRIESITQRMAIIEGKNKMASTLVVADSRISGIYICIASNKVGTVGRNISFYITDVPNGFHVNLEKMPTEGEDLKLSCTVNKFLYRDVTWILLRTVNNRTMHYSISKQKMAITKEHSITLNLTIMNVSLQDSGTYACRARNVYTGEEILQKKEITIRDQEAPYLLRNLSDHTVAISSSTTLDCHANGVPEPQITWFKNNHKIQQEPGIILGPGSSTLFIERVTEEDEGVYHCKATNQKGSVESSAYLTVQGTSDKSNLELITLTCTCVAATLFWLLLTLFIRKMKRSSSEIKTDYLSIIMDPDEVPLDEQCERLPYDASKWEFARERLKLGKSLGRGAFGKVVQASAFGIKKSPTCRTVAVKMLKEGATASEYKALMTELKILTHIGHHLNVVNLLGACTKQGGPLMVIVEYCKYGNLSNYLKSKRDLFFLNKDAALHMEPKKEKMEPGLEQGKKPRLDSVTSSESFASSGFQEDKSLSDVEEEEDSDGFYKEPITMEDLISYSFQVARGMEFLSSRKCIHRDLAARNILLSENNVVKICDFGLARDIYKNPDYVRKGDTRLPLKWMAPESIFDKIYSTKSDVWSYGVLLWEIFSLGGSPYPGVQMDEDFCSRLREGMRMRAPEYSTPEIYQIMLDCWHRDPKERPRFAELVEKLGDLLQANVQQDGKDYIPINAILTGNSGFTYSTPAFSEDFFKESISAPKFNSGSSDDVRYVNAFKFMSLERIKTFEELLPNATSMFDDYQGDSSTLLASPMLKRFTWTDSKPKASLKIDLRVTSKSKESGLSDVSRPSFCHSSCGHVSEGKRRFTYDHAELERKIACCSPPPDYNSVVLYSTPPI

[12] = target: Hepatocyte growth factor receptor (Homo sapiens) (UniProt P08581); test: Inhibition of recombinant human c-MET at 200 nM using Ulight-CAGAGAIETDKEYYTVKD as substrate measured after 60 mins by LANCE method relative to control
Hepatocyte growth factor receptor (Homo sapiens), sequence (P08581 whole entry): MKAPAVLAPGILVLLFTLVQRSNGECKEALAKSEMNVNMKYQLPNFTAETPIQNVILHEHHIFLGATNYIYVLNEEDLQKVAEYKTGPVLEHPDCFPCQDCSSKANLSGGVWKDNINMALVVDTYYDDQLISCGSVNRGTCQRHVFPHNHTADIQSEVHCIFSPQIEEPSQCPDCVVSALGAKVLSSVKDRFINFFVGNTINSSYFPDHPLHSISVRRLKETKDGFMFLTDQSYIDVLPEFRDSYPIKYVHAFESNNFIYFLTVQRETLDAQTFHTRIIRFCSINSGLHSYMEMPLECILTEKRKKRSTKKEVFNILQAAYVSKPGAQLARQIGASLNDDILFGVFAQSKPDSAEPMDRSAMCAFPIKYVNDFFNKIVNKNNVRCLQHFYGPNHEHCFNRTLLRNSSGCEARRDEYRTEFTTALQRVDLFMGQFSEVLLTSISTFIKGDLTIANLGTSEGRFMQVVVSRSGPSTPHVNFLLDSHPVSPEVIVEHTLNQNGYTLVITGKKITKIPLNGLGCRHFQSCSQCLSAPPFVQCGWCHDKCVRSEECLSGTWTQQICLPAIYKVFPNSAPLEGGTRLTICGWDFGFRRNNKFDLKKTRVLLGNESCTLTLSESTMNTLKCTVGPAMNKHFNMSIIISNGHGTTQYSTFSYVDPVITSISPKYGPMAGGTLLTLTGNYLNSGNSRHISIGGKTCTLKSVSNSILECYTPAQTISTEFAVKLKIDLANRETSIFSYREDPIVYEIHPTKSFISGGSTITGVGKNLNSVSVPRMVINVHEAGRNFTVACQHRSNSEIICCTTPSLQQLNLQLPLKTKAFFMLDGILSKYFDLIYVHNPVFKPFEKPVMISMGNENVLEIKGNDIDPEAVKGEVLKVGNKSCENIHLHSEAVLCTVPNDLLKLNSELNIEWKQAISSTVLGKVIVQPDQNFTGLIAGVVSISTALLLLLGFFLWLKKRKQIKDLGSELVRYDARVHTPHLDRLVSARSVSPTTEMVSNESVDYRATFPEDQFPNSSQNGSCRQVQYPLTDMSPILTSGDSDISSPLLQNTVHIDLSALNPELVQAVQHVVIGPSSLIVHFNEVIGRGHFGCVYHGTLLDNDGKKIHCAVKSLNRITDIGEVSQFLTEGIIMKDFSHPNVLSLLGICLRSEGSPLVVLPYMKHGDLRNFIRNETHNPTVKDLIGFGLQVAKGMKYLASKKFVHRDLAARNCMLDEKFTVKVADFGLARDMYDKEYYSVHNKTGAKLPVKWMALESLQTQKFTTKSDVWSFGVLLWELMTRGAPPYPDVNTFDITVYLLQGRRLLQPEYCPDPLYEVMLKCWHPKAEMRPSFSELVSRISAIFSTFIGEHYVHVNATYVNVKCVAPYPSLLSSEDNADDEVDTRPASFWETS

[13] = target: Ribosomal protein S6 kinase alpha-4 (Homo sapiens) (UniProt O75676); test: Inhibition of recombinant human MSK2 at 20 nM using biotinyl-beta […] AAAARARTSSFAEPG after 15 mins by HTRF method relative to control
Ribosomal protein S6 kinase alpha-4 (Homo sapiens), sequence (O75676 whole entry, looked up): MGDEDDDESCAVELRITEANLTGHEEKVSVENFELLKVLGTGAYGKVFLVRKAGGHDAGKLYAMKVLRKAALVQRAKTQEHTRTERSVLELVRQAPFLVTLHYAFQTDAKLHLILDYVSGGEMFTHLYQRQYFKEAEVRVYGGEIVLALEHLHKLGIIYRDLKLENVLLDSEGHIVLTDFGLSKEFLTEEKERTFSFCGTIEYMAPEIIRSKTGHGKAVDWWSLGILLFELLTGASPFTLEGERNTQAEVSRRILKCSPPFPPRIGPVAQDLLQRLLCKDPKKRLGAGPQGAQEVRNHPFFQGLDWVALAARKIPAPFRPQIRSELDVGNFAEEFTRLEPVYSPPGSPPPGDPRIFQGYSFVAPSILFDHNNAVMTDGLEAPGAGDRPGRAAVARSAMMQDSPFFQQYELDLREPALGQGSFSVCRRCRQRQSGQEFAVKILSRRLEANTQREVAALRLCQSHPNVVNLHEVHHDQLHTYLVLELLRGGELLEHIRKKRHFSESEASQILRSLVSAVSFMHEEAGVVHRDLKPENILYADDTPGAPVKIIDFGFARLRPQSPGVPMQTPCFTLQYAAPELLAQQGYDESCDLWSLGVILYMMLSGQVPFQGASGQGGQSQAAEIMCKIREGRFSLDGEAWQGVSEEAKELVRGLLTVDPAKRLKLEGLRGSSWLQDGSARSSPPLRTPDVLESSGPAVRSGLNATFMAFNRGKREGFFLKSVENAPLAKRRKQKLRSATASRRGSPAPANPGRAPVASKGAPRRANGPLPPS

[14] = target: cAMP-dependent protein kinase catalytic subunit PRKX (Homo sapiens) (UniProt P51817); test: Inhibition of recombinant human PRKX at 20 nM using Ulight-RRRSLLE as substrate measured after 30 mins by LANCE method relative to control
cAMP-dependent protein kinase catalytic subunit PRKX (Homo sapiens), sequence (P51817 whole entry): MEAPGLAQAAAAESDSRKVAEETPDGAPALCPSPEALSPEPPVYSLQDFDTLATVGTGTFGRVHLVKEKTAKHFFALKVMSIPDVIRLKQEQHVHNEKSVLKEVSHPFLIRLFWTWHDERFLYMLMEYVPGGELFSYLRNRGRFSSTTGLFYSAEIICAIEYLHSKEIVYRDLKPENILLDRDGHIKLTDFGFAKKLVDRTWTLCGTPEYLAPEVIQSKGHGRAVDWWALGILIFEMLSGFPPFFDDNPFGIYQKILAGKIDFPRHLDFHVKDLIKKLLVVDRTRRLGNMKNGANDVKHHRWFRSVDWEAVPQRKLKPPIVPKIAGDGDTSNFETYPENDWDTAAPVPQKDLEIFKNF

[15] = target: Testis-specific serine/threonine-protein kinase 1 (Homo sapiens) (UniProt Q9BXA7); test: Inhibition of recombinant human TSSK1 at 20 nM using Ulight-RRRSLLE as substrate measured after 60 mins by LANCE method relative to control
[16] = target: Calcium/calmodulin-dependent protein kinase type 1 (Homo sapiens) (UniProt Q14012); test: Inhibition of recombinant human CAMK1alpha at 20 nM using CREBtide as substrate measured after 30 mins by LANCE assay relative to control; how it was run: as §1
Calcium/calmodulin-dependent protein kinase type 1 (Homo sapiens), sequence (Q14012 whole entry, looked up): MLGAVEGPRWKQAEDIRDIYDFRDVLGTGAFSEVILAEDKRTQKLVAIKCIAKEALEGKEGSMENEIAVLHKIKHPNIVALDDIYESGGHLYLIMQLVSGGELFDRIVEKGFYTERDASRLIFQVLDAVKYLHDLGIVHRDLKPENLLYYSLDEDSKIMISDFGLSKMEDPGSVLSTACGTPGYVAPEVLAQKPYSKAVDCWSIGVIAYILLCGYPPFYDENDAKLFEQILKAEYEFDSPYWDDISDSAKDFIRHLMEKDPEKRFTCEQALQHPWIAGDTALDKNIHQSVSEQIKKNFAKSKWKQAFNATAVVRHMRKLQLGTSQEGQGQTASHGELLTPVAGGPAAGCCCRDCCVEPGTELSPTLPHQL

IC50 [1] [nM] | IC50 [3] [nM] | MRT last [5] [min] | half-life at 1 µM [6] [min] | inhibition [7] [%] | MRT last [8] [min] | inhibition [9] [%] | inhibition [10] [%] | inhibition [11] [%] | inhibition [12] [%] | inhibition [13] [%] | inhibition [14] [%] | inhibition [15] [%] | inhibition [16] [%] | Structure (SMILES) | Activity [2] [%] | viability at 1 µM [4] [%]
100 | 41 | – | – | – | – | – | – | – | – | – | – | – | – | O=C(CCCCCCn1cc(Nc2ncc(Cl)c(Nc3cccc(Cl)c3)n2)cn1)NO | 2.58 | 53.6
60 | 14 | 16.2 | 14.6 | 13 | 21.6 | 10 | -10 | 61 | 37 | -2 | -1 | -3 | 2 | O=C(CCCCCn1cc(Nc2ncc(Cl)c(Nc3ccc(Cl)cc3)n2)cn1)NO | 7.97 | 17.6
